Laboratory results published in PMC3457684 (Science translational medicine, 2012).
“And” between values parts separate entries of the source, which are not always exact repeats. Equal values may be shown once. Read-outs that look alike come from different tables or passages of the source.

Key:
[1] = system: L. donovani (strain LdBOB) promastigotes; assay: In vitro drug sensitivity assay, promastigotes; format: cell-based, Leishmania donovani; settings: for EC50: Leishmania donovani, 72 h, read-out: L. donovani EC50, Promastigote
Outline: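 Clonal LdBOB promastigotes were grown at 26 °C in stage-specific medium. Triplicate cultures were seeded at 1 × 10⁵ parasites ml⁻¹ with test compound for 72 h, then given 50 μM resazurin, and fluorescence (ex 528, em 590 nm) was read after 4 h. For isobolograms, mid-log promastigotes received the two metabolites in fixed combinations relative to their respective EC50s. The EC50 of each combination was determined at 72 h (triplicate, mean ± SD) and plotted.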

[2] = system: L. donovani (strain LdBOB) axenic amastigotes; assay: In vitro drug sensitivity assay, axenic amastigotes; format: cell-based; settings: Leishmania donovani
Outline: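 Clonal LdBOB axenic amastigotes were grown at 37 °C in 5% CO₂ in stage-specific medium and cycled between stages after at most 7 passages. Triplicate cultures were seeded at 1 × 10⁵ parasites ml⁻¹ with test compound for 72 h. Resazurin (50 μM) was added, and fluorescence (ex 528, em 590 nm) was read 4 h later. At least three experiments were run; results are weighted mean plus weighted standard deviation.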

[3] = Fexinidazole exposure in mice after acute oral dosing; format: in vivo, BALB/c mice; settings: single oral dose of fexinidazole 200 mg kg^−1, mouse blood
[4] = Plasma protein binding by equilibrium dialysis; format: in vitro ADME; settings: mouse
[5] = system: L. donovani (strain LdBOB) axenic amastigotes overexpressing L. major nitroreductase; assay: Drug susceptibility of axenic amastigotes overexpressing L. major nitroreductase; format: cell-based, Leishmania donovani; settings: for shift in sensitivity, nitroreductase overexpressing vs wildtype: axenic amastigotes; for EC50: read-out: EC50, axenic amastigotes overexpressing nitroreductase
[6] = system: L. donovani (strain LdBOB) axenic amastigotes; assay: Cytocidal effect on axenic amastigotes; format: cell-based, Leishmania donovani; settings: drug at 10 times its EC50 (sulfone 36 μM), wash-out and sub-culture without drug
Outline: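 Early-log LdBOB axenic amastigotes (~1 × 10⁶ ml⁻¹), grown at 37 °C in 5% CO₂, were exposed to test compound at 36 μM. At intervals, cell density was counted, and samples were removed, washed and resuspended in fresh drug-free medium. Viability of washed parasites was followed for up to 72 h after drug removal to find the point of irreversible toxicity.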

[7] = system: intracellular L. donovani (LV9) amastigotes in peritoneal mouse macrophages; assay: In macrophage drug sensitivity assay; format: cell-based, Leishmania donovani; settings: strain LV9, peritoneal mouse macrophages, 72h
L. donovani strain LV9 = assay: In vivo drug sensitivity, mouse model of visceral leishmaniasis; design: species or system BALB/c mice; settings: oral, once daily for 5 days
L. donovani = settings: similar in vivo studies; cited from earlier work
[8] = 72 h, read-out: L. donovani EC50, Axenic amastigote
[9] = read-out: EC50, wildtype axenic amastigotes

Row | Compound | EC50 [1] [µM] | EC50 [2, 8] [µM] | EC50 [2, 9] [µM] | time blood concentration stays above EC99 [3] | fraction unbound [4] | shift in sensitivity, nitroreductase overexpressing vs wildtype [5] | EC50 [5] [µM] | exposure time after which no viable parasites could be recovered [6] [h] | interaction in combination (isobologram) ([1]; fexinidazole sulfoxide plus sulfone, LdBOB promastigotes, 72h) | L. donovani EC50, Amastigote (in macrophages) [7] | tolerability in mice (L. donovani strain LV9; up to 200 mg kg^−1) | ED50 (L. donovani strain LV9; liver parasite burden day 14) | ED50 (L. donovani) [mg/kg] | ED90 (L. donovani) [mg/kg]
1 | Cn1c([N+](=O)[O-])cnc1COc1ccc(S(C)(=O)=O)cc1 [Fexinidazole sulfone, fexinidazole sulfone] | 4.8 ± 0.1 | 1.6 ± 0.1 | 4.4 ± 0.1 | more than 24 h | 0.73 | 19 fold | 0.23 ± 0.1 | 30 |  |  |  |  |  | 
2 | Cn1c([N+](=O)[O-])cnc1COc1ccc([S+](C)[O-])cc1 (stereo not drawn) [Fexinidazole sulfoxide, fexinidazole sulfoxide] | 3.1 ± 0.1 | 4.5 ± 0.3 |  | 8 h | 0.86 |  |  | 30 | additive |  |  |  |  | 
3 | CSc1ccc(OCc2ncc([N+](=O)[O-])n2C)cc1 [Fexinidazole, fexinidazole] | 5.6 ± 0.2 | 2.8 ± 0.1 |  |  | 0.15 | 19 fold |  |  |  | inactive | well tolerated | ~12 mg/kg and 11.9 ± 2.3 mg/kg |  | 
4 | CCCCCCCCCCCCCCCCOP(=O)([O-])OCC[N+](C)(C)C [Miltefosine, miltefosine] | 6.1 ± 0.3 | 4.4 ± 0.2 |  |  | 0.002 | no concomitant shift | 4.9 ± 0.2 |  |  |  |  |  | 4 | 27
5 | O.O.O.O.O.O.O.O.O.O=C([O-])[C@@H]1[O][Sb](=[O])([O][Sb]2(=[O])[O][C@H]([C@H](O)CO)[C@H](O)[C@H](C(=O)[O-])[O]2)[O][C@H]([C@H](O)CO)[C@@H]1O.[Na+].[Na+].[Na+] (stereo partly drawn) [Pentostam] |  |  |  |  |  |  |  |  |  |  |  |  | 20 | 57
6 | CC1CS(=O)(=O)CCN1/N=C/c1ccc([N+](=O)[O-])o1 (stereo not drawn) [nifurtimox] |  |  | 5.6 ± 0.2 |  |  | 27 fold | 0.2 ± 0.1 |  |  |  |  |  |  | 
